Assay results published in ChEMBL document CHEMBL2321845, “Discovery of 4-Aryl-2-benzoyl-imidazoles as tubulin polymerization inhibitor with potent antiproliferative properties” (J Med Chem, 2013).
pIC50: −log10 of the molar value.

Experiments:
[1] = Cytotoxicity against human WM164 cells assessed as growth inhibition after 48 hrs by SRB assay; type: functional, cell-based; conditions: WM164, 48 h
Method in brief: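 Melanoma cells from ATCC, grown in DMEM with 10% FBS at 37°C under 5% CO2. Seeded at 1000–5000 cells/well according to growth rate and exposed to a range of compound concentrations for 48 h, in three to five replicates. Cells were fixed with 10% TCA, stained with 0.4% SRB and read at 540 nm. IC50 (50% growth inhibition versus untreated control) was taken from nonlinear regression of % survival against concentration.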

[2] = Cytotoxicity against human MDA-MB-435/LCC6MDR1 cells assessed as growth inhibition after 48 hrs by SRB assay; type: functional, cell-based, MDA-MB-435/LCC6 MDR1
PC-3 [3] = test: Cytotoxicity against human PC3 cells assessed as growth inhibition after 96 hrs by SRB assay; type: functional, cell-based; conditions: PC-3, 96 h
Method in brief: (§1)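 Plated at 1000–5000 cells/well depending on growth rate and treated with graded compound concentrations for 96 h, three to five replicates. Cell number was measured by SRB: 10% TCA fixation, 0.4% SRB staining, absorbance at 540 nm. IC50 relative to untreated control came from a nonlinear regression fit.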

DU-145 = test: Cytotoxicity against human DU145 cells assessed as growth inhibition after 96 hrs by SRB assay; type: functional, cell-based
LNCaP = test: Cytotoxicity against human LNCAP cells assessed as growth inhibition after 96 hrs by SRB assay; type: functional, cell-based; method in brief: as §1
A-375 = test: Cytotoxicity against human A375 cells assessed as growth inhibition after 48 hrs by SRB assay; type: functional, cell-based; conditions: A-375, 48 h
Method in brief: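 Melanoma cells from ATCC, grown in DMEM with 10% FBS at 37°C under 5% CO2. Seeded at 1000–5000 cells/well according to growth rate and exposed to a range of compound concentrations for 48 h, in three to five replicates. Cells were fixed with 10% TCA, stained with 0.4% SRB and read at 540 nm.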

MDA-MB-435 = test: Cytotoxicity against human MDA-MB-435 cells assessed as growth inhibition after 48 hrs by SRB assay; type: functional, cell-based; conditions: MDA-MB-435, 48 h
PPC-1 = test: Cytotoxicity against human PPC1 cells assessed as growth inhibition after 96 hrs by SRB assay; type: functional, cell-based; conditions: PPC-1, 96 h; method in brief: as §1
PC-3 [4] = test: Cell cycle arrest in human PC3 cells assessed as accumulation at G2/M phase after 24 hrs by propidium iodide staining based FACS analysis (reference value: 18%); type: functional
[5] = Homo sapiens, MDA-MB-435/LCC6 MDR1, 48 h

Structure (SMILES) | pIC50 [1] | pIC50 [2, 5] | pIC50 (PC-3 [3]) | pIC50 (DU-145; Homo sapiens, DU-145, 96 h) | pIC50 (LNCaP) | pIC50 (A-375) | pIC50 (MDA-MB-435) | pIC50 (PPC-1) | Activity (PC-3 [4]) | Activity (PC-3 [4]; record 2) | pIC50 ([2]; mda-mb-435/lcc6 mdr1) | pIC50 (DU-145; du-145)
COc1cc(C(=O)c2nc(-c3ccccc3)cn2Cc2ccccc2)cc(OC)c1OC | 7.47 | 6.81 | 7.14 | 6.80 | 7.18 | 6.98 | 7.03 | 7.11 |  |  |  | 
CCc1ccc(-c2nc(C(=O)c3cc(OC)c(OC)c(OC)c3)c[nH]2)cc1 |  | 7.57 | 7.89 | 7.60 |  | 7.85 | 7.60 | 7.82 | Dose-dependent effect | <=70% |  | 
COc1cc(-c2c[nH]c(C(=O)c3ccccc3)n2)cc(OC)c1OC | 5.90 | 5.24 | 6.20 | 5.89 | 6.71 | 5.99 | 5.34 | 6.39 |  |  |  | 
COc1cc(C(=O)c2nc(-c3ccc(N(C)C)cc3)c[nH]2)cc(OC)c1OC | 6.89 | 6.79 | 6.93 | 6.58 | 7.02 | 6.85 | 6.70 | 6.92 |  |  |  | 
COc1cc(C(=O)c2c[nH]c(-c3ccc(C(C)(C)C)cc3)n2)cc(OC)c1OC |  | 5.51 | 6.36 | 5.77 | 6.37 |  | 5.43 | 6.53 |  |  |  | 
COc1cc(C(=O)c2nc(-c3cc(OC)c(OC)c(OC)c3)c[nH]2)cc(OC)c1OC | < 4.30 | < 4.30 | < 4.30 | < 4.30 | < 4.30 | < 4.30 | < 4.30 | < 4.30 |  |  |  | 
O=C(c1ccc(C(F)(F)F)cc1)c1nc(-c2ccc(C(F)(F)F)cc2)c[nH]1 | < 4.30 | 4.58 | < 4.30 | < 4.30 | < 4.30 | < 4.30 | < 4.30 | < 4.30 |  |  |  | 
Cc1ccc(C(=O)c2nc(-c3ccc(C)cc3)c[nH]2)cc1 | 5.43 | 5.49 | 5.29 | 5.18 | 5.42 | 5.60 | 5.52 | 5.62 |  |  |  | 
CN(C)c1ccc(C(=O)c2nc(-c3ccc(N(C)C)cc3)c[nH]2)cc1 | < 4.30 | < 4.30 |  |  |  | < 4.30 | < 4.30 |  |  |  |  | 
COc1cc(-c2c[nH]c(C(=O)c3ccc(Br)cc3)n2)cc(OC)c1OC | 6.75 | 6.79 | 6.43 | 6.37 | 6.88 | 6.87 | 6.73 | 6.97 |  |  |  | 
COc1cc(-c2c[nH]c(C(=O)c3ccc(O)cc3)n2)cc(OC)c1OC | < 4.30 | < 4.30 |  |  |  | < 4.30 | < 4.30 |  |  |  |  | 
COc1cc(-c2c[nH]c(C(=O)c3ccc(N(C)C)cc3)n2)cc(OC)c1OC | 4.34 | 4.39 |  |  |  | 4.32 | 4.53 |  |  |  |  | 
CCCc1[nH]c(C(=O)c2cc(OC)c(OC)c(OC)c2)nc1-c1ccccc1 | 4.71 | 4.85 | 4.91 | 4.79 | 5.51 | 4.43 | 4.52 | 4.94 |  |  |  | 
COc1cc(C(=O)c2nc(-c3ccccc3)c(C)[nH]2)cc(OC)c1OC | 5.72 | 5.80 | 5.79 | 5.70 | 6.03 | 5.89 | 5.79 | 6.07 |  |  |  | 
COc1cc(C(=O)c2c[nH]c(-c3ccc(C)cc3)n2)cc(OC)c1OC |  |  |  |  |  |  |  |  |  |  | 7.96 | 7.96
COc1cc(Cc2nc(-c3ccccc3)c[nH]2)cc(OC)c1OC |  |  |  |  |  | 4.99 |  |  |  |  |  | 
CCc1[nH]c(Cc2cc(OC)c(OC)c(OC)c2)nc1-c1ccccc1 |  | < 4.30 |  |  |  |  | < 4.30 |  |  |  |  | 
COc1cc(C(=O)c2nc(-c3ccccc3)cn2C2CCCC2)cc(OC)c1OC | 7.25 | 6.79 | 7.25 | 6.78 | 7.29 | 6.87 | 6.87 | 7.20 |  |  |  | 
CCCn1cc(-c2ccccc2)nc1C(=O)c1cc(OC)c(OC)c(OC)c1 | 7.85 | 7.36 | 7.59 | 7.14 | 7.31 | 7.38 | 7.43 | 8.00 |  |  |  | 

Structure (SMILES) | pIC50 [1] | pIC50 [2, 5] | pIC50 (PC-3 [3]) | pIC50 (DU-145; Homo sapiens, DU-145, 96 h) | pIC50 (LNCaP) | pIC50 (A-375) | pIC50 (MDA-MB-435) | pIC50 (PPC-1) | Activity (PC-3 [4]) | Activity (PC-3 [4]; record 2) | pIC50 ([2]; mda-mb-435/lcc6 mdr1) | pIC50 (DU-145; du-145)
COc1cc(C(=O)c2nc(-c3ccc(Cl)cc3)c[nH]2)cc(OC)c1OC | 7.20 | 7.12 | 7.19 | 6.90 | 7.66 | 7.29 | 6.97 | 7.29 |  |  |  | 
O=C(c1ccc(Cl)cc1)c1nc(-c2ccc(Cl)cc2)c[nH]1 | < 4.30 | < 4.30 | < 4.30 | < 4.30 | < 4.30 | 4.45 | < 4.30 | < 4.30 |  |  |  | 
COc1cc(C(=O)c2nc(-c3ccccc3)cn2C(C)C)cc(OC)c1OC | 7.64 | 7.36 | 7.28 | 6.94 | 7.21 | 7.42 | 7.74 | 7.82 |  |  |  | 
O=C(c1ccc(F)cc1)c1nc(-c2ccc(F)cc2)c[nH]1 | < 4.30 | < 4.30 | < 4.30 | < 4.30 | < 4.30 | < 4.30 | < 4.30 | < 4.30 |  |  |  | 
COc1cc(C(=O)c2c[nH]c(-c3ccc(C(C)C)cc3)n2)cc(OC)c1OC |  | 6.60 | 6.87 | 6.32 | 6.77 |  | 6.51 | 6.76 |  |  |  | 
COc1cc(Cc2nc(-c3ccccc3)c(C)[nH]2)cc(OC)c1OC |  |  |  |  |  | < 4.30 |  |  |  |  |  | 
COc1cc(C(=O)c2nc(-c3ccc(C)cc3)c[nH]2)cc(OC)c1OC | 7.85 | 7.68 |  |  | 7.89 | 7.89 | 7.57 |  |  |  |  | 
CCc1[nH]c(C(=O)c2cc(OC)c(OC)c(OC)c2)nc1-c1ccccc1 | 5.26 | 5.29 | 5.44 | 5.29 | 5.69 | 5.67 | 5.06 | 5.68 |  |  |  | 
O=C(c1ccc(O)cc1)c1nc(-c2ccc(O)cc2)c[nH]1 | 4.32 | 4.67 |  |  |  | 4.41 | 4.32 |  |  |  |  | 
O=C(c1ccccc1)c1nc(-c2ccccc2)c[nH]1 | < 4.30 | < 4.30 | < 4.30 | < 4.30 | < 4.30 | < 4.30 | < 4.30 | < 4.30 |  |  |  | 
COc1ccc(C(=O)c2nc(-c3cc(OC)c(OC)c(OC)c3)c[nH]2)cc1 | 4.44 | 4.94 | 4.98 | < 4.30 | 6.15 | 4.45 | 4.96 | 5.25 |  |  |  | 
COc1ccc(C(=O)c2nc(-c3ccc(OC)cc3)c[nH]2)cc1 | < 4.30 | < 4.30 | 4.63 | 5.01 | 5.19 | < 4.30 | < 4.30 | 4.42 |  |  |  | 
O=C(c1ccc(Br)cc1)c1nc(-c2ccc(Br)cc2)c[nH]1 | 4.58 | 4.75 | 4.72 | 4.59 | 4.77 | 4.60 | 4.84 | 4.88 |  |  |  | 
COc1cc(C(=O)c2nc(-c3ccccc3)cn2-c2cccs2)cc(OC)c1OC | 8.10 | 7.57 |  |  |  | 7.70 | 7.60 |  |  |  |  | 
CCCc1[nH]c(Cc2cc(OC)c(OC)c(OC)c2)nc1-c1ccccc1 |  | 4.80 |  |  |  |  | 4.96 |  |  |  |  | 
COc1cc(Cc2nc(-c3ccccc3)c(-c3ccccc3)[nH]2)cc(OC)c1OC |  | < 4.30 |  |  |  |  | < 4.30 |  |  |  |  | 
COc1cc(C(=O)c2nc(-c3ccc(O)cc3)c[nH]2)cc(OC)c1OC | 6.26 | 6.34 | 6.81 | 6.29 | 6.66 | 6.31 | 6.17 | 6.91 |  |  |  | 
COc1ccc(-c2c[nH]c(C(=O)c3cc(OC)c(OC)c(OC)c3)n2)cc1 | 7.39 | 7.23 | 7.21 | 6.68 |  | 7.48 | 7.26 | 7.27 |  |  |  | 
COc1cc(C(=O)c2nc(-c3ccc(F)cc3)c[nH]2)cc(OC)c1OC | 6.53 | 6.58 | 6.71 | 6.45 | 6.94 | 6.71 | 6.49 | 6.87 |  |  |  | 
